Measurements collected from several papers.
≈ marks a conversion by molar mass, not a printed value.

| Structure (SMILES) | organism | assay | test system | setting | endpoint | result |
| --- | --- | --- | --- | --- | --- | --- |
| CC(O)CSc1nnc(Cn2cnc3c2c(=O)n(C)c(=O)n3C)n1-c1ccccc1 (stereo not shown) | Escherichia coli | microbial growth, disc diffusion |  | 25 µg/disc | inhibition zone | 11 mm |
| CO/N=C(\C(=O)N[C@@H]1C(=O)N2C(C(=O)O)=C(CSC(=O)c3ccco3)CS[C@H]12)c1csc(N)n1 | Staphylococcus aureus | microbial killing | CVCC546 | 18 h | MBC | 2 µg/mL |
| CC1(C)S[C@@H]2[C@H](NC(=O)[C@H](N)c3ccc(O)cc3)C(=O)N2[C@H]1C(=O)O | Escherichia coli | microbial growth, disc diffusion |  | 100 µg/mL, 24 h | inhibition zone | 20 mm |
| CC(O)CSc1nnc(-c2cc3ccccc3o2)n1-c1ccccc1 (stereo not shown) | Staphylococcus aureus | microbial growth, disc diffusion |  | 25 µg/disc | inhibition zone | 11.3 mm |
| O=C(O)c1cn(C2CC2)c2cc(N3CCNCC3)c(F)cc2c1=O | Escherichia coli | microbial growth, disc diffusion |  | 100 µg/mL, 24 h | inhibition zone | 25 mm |
| CC(C)(O/N=C(\C(=O)N[C@@H]1C(=O)N2C(C(=O)[O-])=C(C[n+]3ccccc3)CS[C@H]12)c1csc(N)n1)C(=O)O | Escherichia coli | microbial growth, disc diffusion |  | 2000 µg/mL, 24 h | inhibition zone | 5 mm |
| CO/N=C(\C(=O)N[C@@H]1C(=O)N2C(C(=O)O)=C(COC(C)=O)CS[C@H]12)c1csc(N)n1 | Escherichia coli | microbial growth, broth dilution |  | clinical isolate | MIC90 | 64 µg/mL (≈ 141 µM) |
| C=C/C=C(\C)CC[C@H]1C[C@@H](O)CC(=O)O1 | Staphylococcus aureus | microbial growth, broth dilution | ATCC6538P |  | MIC | 256 µg/mL (≈ 1220 µM) |
| CC(O)CSc1nnc(-c2cc3c(ccc4ccccc43)o2)n1-c1ccccc1 (stereo not shown) | Escherichia coli | microbial growth, disc diffusion |  | 25 µg/disc | inhibition zone | 15.7 mm |
| C[C@@H](O)[C@H]1C(=O)N2C(C(=O)O)=C(SCCN=CN)C[C@H]12 | Escherichia coli | microbial growth, disc diffusion |  | 2000 µg/mL, 24 h | inhibition zone | 18.5 mm |
